Source: ChEMBL document CHEMBL1123769, “Renin inhibitors. Design of angiotensinogen transition-state analogues containing novel. (2R,3R,4R,5S)-5-amino-3,4-dihydroxy-2-isopropyl-7-methyloctanoic acid” (J Med Chem, 1987)
Where a SMILES comes first, the peptide text is derived from it. [ ]: non-standard residue; d: D form. The star is where a group is joined. 1Nal = N[C@@H](Cc1cccc2ccccc12)C(=O)O; Leu(ol) = CC(C)C[C@H](N)CO; Cbz = O=C(OCc1ccccc1)*

target: T1, Renin (Homo sapiens, UniProt P00797); experiment: Tested for the inhibition of human plasma renin
T1 sequence (P00797 whole entry): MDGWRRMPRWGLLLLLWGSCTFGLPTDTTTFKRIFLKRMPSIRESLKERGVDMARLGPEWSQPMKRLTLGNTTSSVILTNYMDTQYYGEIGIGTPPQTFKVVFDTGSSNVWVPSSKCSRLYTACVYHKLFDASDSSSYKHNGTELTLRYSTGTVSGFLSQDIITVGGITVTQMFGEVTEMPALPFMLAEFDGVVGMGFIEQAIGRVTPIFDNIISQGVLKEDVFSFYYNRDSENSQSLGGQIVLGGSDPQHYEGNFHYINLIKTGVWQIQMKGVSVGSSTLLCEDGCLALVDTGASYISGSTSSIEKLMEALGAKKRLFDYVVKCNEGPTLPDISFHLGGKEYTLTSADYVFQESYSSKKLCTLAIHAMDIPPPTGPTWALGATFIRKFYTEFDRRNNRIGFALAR
Summary of the method: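 Lyophilized human plasma with 0.1% EDTA, incubated with phenylmethanesulfonyl fluoride, maleate buffer (pH 6.0) and inhibitor in 1% Tween 80/water vehicle, 90 min at 37 °C. Angiotensin I generated was measured by radioimmunoassay kit. Percent inhibition came from inhibitor versus control plasma renin activity. IC50 was estimated graphically from 3–4 inhibitor concentrations plotted on a semilog scale.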

IC50 [µM]	Structure (SMILES)
0.75	CC(C)C[C@@H](C=O)NC(=O)[C@H](Cc1c[nH]cn1)NC(=O)[C@H](Cc1ccccc1)NC(=O)OCc1ccccc1 (Cbz-Phe-His-Leu-aldehyde)
3.4	CC[C@H](C)CNC(=O)[C@H](C(C)C)[C@@H](O)[C@H](O)[C@H](CC(C)C)NC(=O)[C@H](Cc1c[nH]cn1)NC(=O)[C@H](Cc1ccccc1)NC(=O)OC(C)(C)C
3.6	CC(C)C[C@@H](CO)NC(=O)[C@H](Cc1c[nH]cn1)NC(=O)[C@H](Cc1cccc2ccccc12)NC(=O)OCc1ccccc1 (Cbz-[1Nal]-His-[Leu(ol)])
2.6	CC(C)(C)OC(=O)N[C@@H](Cc1ccccc1)C(=O)N[C@@H](Cc1c[nH]cn1)C(=O)N[C@@H](Cc1ccccc1)[C@@H](O)CO

More lines, now with the values behind:

Structure (SMILES)	IC50 [µM]
CC(C)C[C@@H](C=O)NC(=O)[C@H](Cc1c[nH]cn1)NC(=O)[C@H](Cc1cccc2ccccc12)NC(=O)OCc1ccccc1 (Cbz-[1Nal]-His-Leu-aldehyde)	0.08
CC[C@H](C)[C@H](NC(=O)[C@@H](C[C@H](O)[C@H](CC(C)C)NC(=O)[C@H](Cc1c[nH]cn1)NC(=O)[C@H](Cc1ccccc1)NC(=O)OC(C)(C)C)C(C)C)C(=O)NCc1ccccn1	0.22
CC[C@H](C)[C@H](NC(=O)[C@H](C(C)C)[C@@H](O)[C@H](O)[C@H](CC(C)C)NC(=O)[C@H](Cc1c[nH]cn1)NC(=O)[C@H](Cc1ccccc1)NC(=O)OC(C)(C)C)C(=O)NCc1ccccn1	0.35
O=C(N[C@@H](Cc1cccc2ccccc12)C(=O)N[C@@H](Cc1c[nH]cn1)C(=O)N[C@@H](Cc1ccccc1)[C@@H](O)CO)OCc1ccccc1	1
CC[C@H](C)[C@H](NC(=O)[C@@H](CC(=O)[C@H](CC(C)C)NC(=O)[C@H](Cc1c[nH]cn1)NC(=O)[C@H](Cc1ccccc1)NC(=O)OC(C)(C)C)C(C)C)C(=O)NCc1ccccn1	3.1

target: T2, Renin (Homo sapiens) (UniProt P00797); experiment: Tested for the inhibition of human plasma renin at 10e-4 M concentration
T2 sequence (whole entry): T1 sequence (P00797 whole entry)

inhibition [%]	Structure (SMILES)
22	CC(C)C[C@@H](CO)NC(=O)[C@H](Cc1c[nH]cn1)NC(=O)[C@H](Cc1ccccc1)NC(=O)OCc1ccccc1 (HELM PEPTIDE1{[O=C(OCc1ccccc1)[*:2]].F.H.[CC(C)C[C@@H](CO)N[*:1]]}$$$$V2.0)
